ChEMBL document CHEMBL1125181, “Naphthosultam derivatives: a new class of potent and selective 5-HT2 antagonists” (J Med Chem, 1991)

How the values were obtained:
[1] = biological target: T1, 5-hydroxytryptamine receptor 1A (Rattus norvegicus, UniProt P19327); assay: Binding constant against 5-hydroxytryptamine 1A receptor (in vivo); conditions: in the assay text read “(in vitro)” for “(in vivo)”
T1 sequence (P19327 whole entry): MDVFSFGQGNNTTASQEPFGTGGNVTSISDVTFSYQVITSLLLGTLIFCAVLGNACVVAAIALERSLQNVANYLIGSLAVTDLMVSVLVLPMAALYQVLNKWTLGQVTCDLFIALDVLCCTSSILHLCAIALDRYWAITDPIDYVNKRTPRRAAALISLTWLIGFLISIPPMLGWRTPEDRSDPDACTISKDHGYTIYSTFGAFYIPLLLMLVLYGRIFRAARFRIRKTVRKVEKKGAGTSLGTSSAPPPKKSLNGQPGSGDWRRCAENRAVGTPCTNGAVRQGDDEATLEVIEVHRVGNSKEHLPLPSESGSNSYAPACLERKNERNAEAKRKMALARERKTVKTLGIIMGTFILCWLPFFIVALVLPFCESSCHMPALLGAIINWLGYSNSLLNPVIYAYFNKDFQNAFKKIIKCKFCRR
Summary of the method: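 Rat hippocampal membranes (1 mg/mL protein, Tris-HCl) preincubated 5 min at 37 °C with compound, then [3H]-8-OH-DPAT (final 1 nM) added for a further 10 min. Nonspecific binding from 10⁻⁵ M serotonin. Filtration through glass-fibre filters, two ice-cold buffer washes, scintillation counting of bound radioactivity.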

D(2) dopamine receptor [2] = biological target: T2, D(2) dopamine receptor (Rattus norvegicus, UniProt P61169); assay: The concentration required to inhibit [3H]spiperone binding to dopamine receptor D2 in rat brain membranes (in vitro); format: cell membranes
T2 sequence (P61169 whole entry): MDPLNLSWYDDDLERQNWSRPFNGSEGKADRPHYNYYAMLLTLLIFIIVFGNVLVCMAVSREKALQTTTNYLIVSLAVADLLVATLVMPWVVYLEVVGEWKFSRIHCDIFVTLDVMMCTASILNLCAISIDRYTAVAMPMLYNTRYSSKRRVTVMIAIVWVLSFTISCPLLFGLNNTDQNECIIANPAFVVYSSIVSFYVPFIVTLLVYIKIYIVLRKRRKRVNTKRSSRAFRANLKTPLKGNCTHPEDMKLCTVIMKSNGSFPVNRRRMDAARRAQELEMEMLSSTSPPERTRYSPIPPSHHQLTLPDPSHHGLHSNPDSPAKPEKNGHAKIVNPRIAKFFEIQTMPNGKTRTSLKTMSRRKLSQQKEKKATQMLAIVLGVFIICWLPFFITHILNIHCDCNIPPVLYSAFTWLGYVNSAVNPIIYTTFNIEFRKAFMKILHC
Summary of the method: (§1)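 Rat striatal membranes (0.05 mg/mL protein) in Tris-HCl with BSA 2 mg/mL, NaCl, cinanserin 10⁻⁶ M and compound. [3H]spiperone (final 0.05 nM) added after 5 min, incubation continued 40 min. Nonspecific binding from 10⁻⁶ M sulpiride. Filtration and scintillation counting.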

D(2) dopamine receptor [3] = biological target: T2, D(2) dopamine receptor; assay: Binding constant against dopamine receptor D2 […]; summary of the method: as §1
Histamine H1 receptor = Histamine H1 receptor (Cavia porcellus, UniProt P31389); assay: Binding constant against histamine H1 receptor […]
Sequence of Histamine H1 receptor (P31389 whole entry): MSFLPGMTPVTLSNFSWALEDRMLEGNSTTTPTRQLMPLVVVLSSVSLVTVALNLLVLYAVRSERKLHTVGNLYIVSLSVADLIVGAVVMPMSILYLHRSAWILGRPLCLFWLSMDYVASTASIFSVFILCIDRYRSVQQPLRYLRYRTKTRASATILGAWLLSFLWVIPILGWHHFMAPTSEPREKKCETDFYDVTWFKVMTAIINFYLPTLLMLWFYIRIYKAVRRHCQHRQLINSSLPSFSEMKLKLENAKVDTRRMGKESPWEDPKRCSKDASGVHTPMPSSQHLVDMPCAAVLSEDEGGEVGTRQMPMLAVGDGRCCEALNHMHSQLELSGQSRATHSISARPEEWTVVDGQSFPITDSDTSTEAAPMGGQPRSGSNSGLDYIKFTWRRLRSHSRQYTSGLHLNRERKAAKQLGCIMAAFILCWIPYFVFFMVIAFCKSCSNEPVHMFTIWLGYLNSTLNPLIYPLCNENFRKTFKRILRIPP
Summary of the method: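 Male guinea pig cerebellar membranes (0.35 mg/mL protein) in 50 mM sodium phosphate pH 7.5. Incubated 30 min at 25 °C with compound and [3H]mepyramine (final 0.7 nM). Nonspecific binding from 10⁻⁶ M promethazine. Filtration through glass-fibre filters and liquid scintillation counting.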

Mus musculus [4] = assay: The concentration required to induce head twich in mice when given po (in vivo); format: functional
Summary of the method: (§2)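 Mice, 6 per dose, dosed sc 60 min or po 90 min before mescaline 50 mg/kg ip. Observed for 2 min starting 15 min after mescaline; head twitches scored as all-or-none.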

Mus musculus [5] = assay: The concentration required to induce head twich in mice when given sc (in vivo); format: functional; summary of the method: as §2
Rattus norvegicus [6] = assay: The concentration required to induce head twich for 16 hours in rats when given po (in vivo); format: functional
Summary of the method: (§3)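 Rats, 6 per dose, dosed sc or po, then given mescaline 20 mg/kg iv 1 h later (6 or 16 h later for duration of action). Head twitches counted for 15 min from injection. Fewer than 3 twitches counted as antagonism.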

Rattus norvegicus [7] = assay: The concentration required to induce head twich for 6 hours in rats when given po (in vivo); format: functional; summary of the method: as §3
Rattus norvegicus [8] = assay: The concentration required to induce head twich for 6 hours in rats when given sc (in vivo); format: functional; summary of the method: as §3
Rattus norvegicus [9] = assay: The concentration required to induce head twich for 1 hours in rats when given po (in vivo); format: functional; summary of the method: as §3
Rattus norvegicus [10] = assay: The concentration required to induce head twich for 1 hours in rats when given sc (in vivo); format: functional; summary of the method: as §3
Rattus norvegicus [11] = assay: The concentration required to induce head twich for 16 hours in rats when given sc (in vivo); format: functional; summary of the method: as §3
[12] = biological target: Serotonin 2 (5-HT2) receptor (Rattus norvegicus, UniProt P30994+P08909+P14842); assay: The concentration required to inhibit [3H]ketanserin binding to 5-hydroxytryptamine 2 receptor in rat brain membranes (in vitro); format: cell membranes
Summary of the method: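 Male Sprague-Dawley rat cortical membranes (0.15 mg/mL protein) in Tris-HCl pH 7.6 with BSA 2 mg/mL. Incubated 15 min at 37 °C with compound and [3H]ketanserin (final 0.4 nM). Nonspecific binding from 10⁻⁶ M methysergide. Filtration and scintillation counting. IC50 by nonlinear regression; mean of at least 2 runs, 6 concentrations in triplicate.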

[13] = biological target: T3, Adrenergic receptor alpha-1 (Rattus norvegicus, UniProt P15823+P23944+P43140); assay: The concentration required to inhibit 3[H]prazosin binding to Alpha-1 adrenergic receptor in rat brain membranes was measured (in vitro); format: cell membranes
T3 sequence (P15823 whole entry): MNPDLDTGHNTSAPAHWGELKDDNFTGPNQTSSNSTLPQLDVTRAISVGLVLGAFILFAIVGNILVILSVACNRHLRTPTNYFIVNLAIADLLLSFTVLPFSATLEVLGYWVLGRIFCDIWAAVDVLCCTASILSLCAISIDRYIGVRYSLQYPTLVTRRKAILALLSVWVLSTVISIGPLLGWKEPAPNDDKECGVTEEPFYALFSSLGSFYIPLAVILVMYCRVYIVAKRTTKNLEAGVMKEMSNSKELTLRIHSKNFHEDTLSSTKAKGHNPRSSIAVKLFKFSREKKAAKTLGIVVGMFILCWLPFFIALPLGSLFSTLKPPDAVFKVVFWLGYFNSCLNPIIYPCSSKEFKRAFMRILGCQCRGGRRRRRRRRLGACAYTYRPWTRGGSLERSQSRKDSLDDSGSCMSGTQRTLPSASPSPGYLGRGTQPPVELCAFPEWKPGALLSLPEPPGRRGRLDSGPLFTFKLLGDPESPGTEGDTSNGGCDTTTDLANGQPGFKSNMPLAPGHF
T3 sequence (P23944 whole entry): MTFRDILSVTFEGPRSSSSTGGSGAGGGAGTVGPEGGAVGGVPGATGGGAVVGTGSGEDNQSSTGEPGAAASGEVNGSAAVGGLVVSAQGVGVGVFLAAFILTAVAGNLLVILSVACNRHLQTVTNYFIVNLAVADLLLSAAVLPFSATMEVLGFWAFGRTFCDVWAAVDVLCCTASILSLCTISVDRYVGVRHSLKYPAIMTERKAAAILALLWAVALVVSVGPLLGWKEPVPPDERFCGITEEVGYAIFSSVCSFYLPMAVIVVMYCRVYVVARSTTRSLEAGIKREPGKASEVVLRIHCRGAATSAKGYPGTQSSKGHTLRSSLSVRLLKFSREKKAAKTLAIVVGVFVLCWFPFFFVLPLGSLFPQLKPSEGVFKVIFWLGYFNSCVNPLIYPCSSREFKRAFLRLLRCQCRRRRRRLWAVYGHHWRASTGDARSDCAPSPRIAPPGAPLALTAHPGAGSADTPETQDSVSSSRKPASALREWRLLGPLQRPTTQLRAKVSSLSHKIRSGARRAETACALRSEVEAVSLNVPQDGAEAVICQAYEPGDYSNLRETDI
T3 sequence (P43140 whole entry): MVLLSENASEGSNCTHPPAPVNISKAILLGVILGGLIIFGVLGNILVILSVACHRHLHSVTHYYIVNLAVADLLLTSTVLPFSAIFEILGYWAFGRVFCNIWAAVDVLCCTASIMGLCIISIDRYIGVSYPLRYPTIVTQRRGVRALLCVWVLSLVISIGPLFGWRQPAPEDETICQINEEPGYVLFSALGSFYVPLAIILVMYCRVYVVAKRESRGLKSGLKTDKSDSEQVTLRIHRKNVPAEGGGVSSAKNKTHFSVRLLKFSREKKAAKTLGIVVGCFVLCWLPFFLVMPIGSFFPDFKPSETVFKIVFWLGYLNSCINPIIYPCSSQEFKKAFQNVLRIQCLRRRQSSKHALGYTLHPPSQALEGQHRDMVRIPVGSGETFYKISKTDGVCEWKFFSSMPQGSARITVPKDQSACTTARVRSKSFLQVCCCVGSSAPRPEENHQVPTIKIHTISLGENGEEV
Summary of the method: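 Male Sprague-Dawley rat cerebrocortical membranes (0.15 mg/mL protein) in Tris-HCl pH 7.6 with BSA 2 mg/mL. Incubated 40 min at 25 °C with compound and [3H]prazosin (final 0.065 nM). Nonspecific binding from 10⁻⁶ M phentolamine. Filtration and scintillation counting. IC50 values are the mean of at least 2 runs, each with 6 concentrations in triplicate.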

Row | IC50 [12] | IC50 [13] | SMILES | Ki [1] | IC50 (D(2) dopamine receptor [2]) | Ki (D(2) dopamine receptor [3]) | Ki (Histamine H1 receptor) | ED50 (Mus musculus [4]) | ED50 (Mus musculus [5]) | ED50 (Rattus norvegicus [6]) | ED50 (Rattus norvegicus [7]) | ED50 (Rattus norvegicus [8]) | ED50 (Rattus norvegicus [9]) | ED50 (Rattus norvegicus [10]) | ED50 (Rattus norvegicus [11])
1 |  |  | O=S1(=O)c2cccc3cccc(c23)N1CCCN1CCN(c2ccc(F)cc2)CC1 [FANANSERIN] | 70 nM | > 1000 nM | > 1000 nM | 25 nM | 0.43 mg/kg | 0.16 mg/kg | 14.2 mg/kg | 2.38 mg/kg | 0.45 mg/kg | 0.99 mg/kg | 0.65 mg/kg | 5.91 mg/kg
2 | 3.7 nM | 11 nM | O=S1(=O)c2cccc3cccc(c23)N1CCCCN1CCN(c2ccc(F)cc2)CC1 |  | 300 nM |  |  |  |  |  |  |  |  |  | 
